The IC50 is the concentration that inhibits the measured activity by half.

The test system of experiment [1] is MDA-MB-231. Nature of the experiment: Induction of apoptosis in human MDA-MB-231 cells assessed as decrease in Mcl-1 protein expression at 3 to 9 uM measured after 48 hrs by western blot analysis. The class given is functional, cell-based. As to conditions: dose 3-9 µM. Put shortly: (§1)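 MCF-7 and MDA-MB-231 breast cancer cells treated 48 h with a concentration series, then lysed for protein. SDS-PAGE on 5–15% gels, transfer to nitrocellulose. Blocked 2 h in 5% nonfat milk/PBS-0.1% Tween 20, primary antibodies overnight at 4 °C, biotin-conjugated secondary 1 h. X-ray film detection with densitometric quantification.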
In general terms: In western blotting, separated proteins are transferred to a membrane and probed.

Experiment [2] deals with MDA-MB-231. Nature of the experiment: Induction of G2/M phase cell cycle arrest in human MDA-MB-231 cells assessed as upregulation of p-cdc25c protein expression at 9 uM measured after 48 hrs in presence of cdc25c inhibitor, NSC663284 by western blot analysis. The class given is functional, cell-based.
In experiment [3] the test system is MCF7. Put plainly: Induction of DNA damage in human MCF7 cells assessed as increase in Chk1 protein expression at 1 to 4 uM measured after 48 hrs by western blot analysis. The class given is functional, cell-based. The conditions noted are these: dose 1-4 µM. Put shortly:
(§2)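 Cells exposed to graded concentrations for 48 h, then proteins extracted. Run on SDS-PAGE (5–15% gels) and transferred to nitrocellulose. Blocked 2 h in 5% nonfat milk in PBS/0.1% Tween 20, primary antibody overnight at 4 °C, biotin-conjugated secondary 1 h. Visualized on X-ray film with densitometric quantitation; three independent experiments.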

Experiment [4] concerns MDA-MB-231. Put plainly: Induction of apoptosis in human MDA-MB-231 cells assessed as late apoptotic cells at 9 uM measured after 48 hrs in presence of cdc25c inhibitor, NSC663284 by AnnexinV-FITC/PI staining based flow cytometry (reference value: 8.3%). The class given is functional. For orientation: A flow cytometer gives signals particle by particle.
The test system of experiment [5] is MDA-MB-231. Nature of the experiment: Cell cycle arrest in human MDA-MB-231 cells assessed as accumulation of cells at G2/M phase at 9 uM in presence of cdc25c inhibitor, NSC663284 measured after 48 hrs by PI staining based flow cytometry. It counts as functional. Put shortly:
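Four arms (untreated, test compound alone, 0.3 NSC663284 alone, combination) applied to cells for 48 h. Cells were fixed in 70% ice-cold ethanol at 4 °C overnight and stained with RNase/PI for 30 min in the dark. G2/M fraction was read by flow cytometry.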

Experiment [6] concerns MCF7. Nature of the experiment: Cell cycle arrest in human MCF7 cells assessed as accumulation at G2/M phase at 1 uM measured after 48 hrs by propidium iodide staining based flow cytometry (reference value: 0.01 %). The class given is functional.
Experiment [7] concerns MCF7. Put plainly: Induction of apoptosis in human MCF7 cells assessed as late apoptotic cells at 2 uM measured after 48 hrs by Annexin V-FITC/propidium iodide staining based flow cytometric analysis (reference value: 0.6 %). It counts as functional.
Experiment [8] concerns MDA-MB-231. Put plainly: Induction of G2/M phase cell cycle arrest in human MDA-MB-231 cells assessed as upregulation of p-cdc25c at ser216 residue protein expression at 9 uM measured after 48 hrs by western blot analysis. The class given is functional, cell-based.
Experiment [9] has as its system MDA-MB-231. Nature of the experiment: Cell cycle arrest in human MDA-MB-231 cells assessed as accumulation at G1 phase at 9 uM measured after 48 hrs by propidium iodide staining based flow cytometry (reference value: 46.28%). It counts as functional.
Experiment [10] relates to MDA-MB-231. Nature of the experiment: Induction of apoptosis in human MDA-MB-231 cells assessed as increase in cleaved PARP protein expression at 3 to 9 uM measured after 48 hrs by western blot analysis. The conditions noted are these: dose 3-9 µM. It counts as functional, cell-based. Put shortly: as §1
Experiment [11] deals with MCF7. Nature of the experiment: Cell cycle arrest in human MCF7 cells assessed as accumulation at S phase at 1 uM measured after 48 hrs by propidium iodide staining based flow cytometry (reference value: 25.34 %). It counts as functional.
Experiment [12] concerns MCF7. Nature of the experiment: Induction of G2/M phase cell cycle arrest in human MCF7 cells assessed as upregulation of cdc25c protein expression at 4 uM measured after 48 hrs in presence of cdc25c inhibitor, NSC663284 by western blot analysis. The class given is functional, cell-based. Put shortly:
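Four groups (untreated, test compound, 0.3 NSC663284, combination) treated 48 h before protein extraction. Lysates resolved by SDS-PAGE (5–15%) and blotted to nitrocellulose. Blocked 2 h in 5% milk/PBS-0.1% Tween 20, primary antibody overnight at 4 °C, biotinylated secondary 1 h. Detected on X-ray film and quantified by densitometry.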

In experiment [13] the test system is MCF7. Put plainly: Induction of DNA damage in human MCF7 cells assessed as increase in Chk2 protein expression at 1 to 4 uM measured after 48 hrs by western blot analysis. It counts as functional, cell-based. As to conditions: dose 1-4 µM. Put shortly: as §2
Experiment [14] concerns MDA-MB-231. Nature of the experiment: Cell cycle arrest in human MDA-MB-231 cells assessed as accumulation at S phase at 9 uM measured after 48 hrs by propidium iodide staining based flow cytometry (reference value: 35.54 %). The class given is functional.
For experiment [15], the system named is MDA-MB-231. Put plainly: Cell cycle arrest in human MDA-MB-231 cells assessed as accumulation at S phase at 6 uM measured after 48 hrs by propidium iodide staining based flow cytometry (reference value: 35.54 %). The class given is functional.
Experiment [16] relates to MDA-MB-231. Nature of the experiment: Induction of apoptosis in human MDA-MB-231 cells assessed as increase in cleaved caspase 7 protein expression at 3 to 9 uM measured after 48 hrs by western blot analysis. The class given is functional, cell-based. As to conditions: dose 3-9 µM. Put shortly: as §1
Experiment [17] deals with ECa-109 cell line. Put plainly: Antiproliferative activity against human ECa-109 cells assessed as cell growth inhibition measured after 72 hrs by MTT assay. The class given is functional, cell-based. The conditions noted are these: ECa-109, 72 h. Put shortly:
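Cells seeded at 3000 exponentially growing cells/well and incubated 12 h at 37 °C. Medium then replaced with fresh medium containing graded compound concentrations for 72 h; 5-FU positive control. MTT (5 mg/mL solution) added for 4 h, formazan dissolved in DMSO, absorbance read at 570 nm (reference 630 nm). Relative percentage inhibition of viable cells calculated; IC50 reported as mean ± standard deviation.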
A general note: Tetrazolium assays rely on reduction of a dye to a coloured formazan, in cell work by metabolically active cells.

In experiment [18] the test system is MCF7. Nature of the experiment: Induction of apoptosis in human MCF7 cells assessed as increase in cleaved caspase 3 protein expression at 4 uM measured after 48 hrs in presence of cdc25c inhibitor, NSC663284 by western blot analysis. The class given is functional, cell-based. Put shortly: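 Four arms per cell line: untreated, test compound, 0.3 µM NSC663284 alone, and combination. Proteins harvested after 48 h and resolved by SDS-PAGE on 5–15% gels, transferred to nitrocellulose. Blocked 2 h in milk/PBS-Tween, primary antibodies overnight at 4 °C, biotin-conjugated secondary. Read on X-ray film with densitometry.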

Experiment [19] concerns MCF7. Nature of the experiment: Induction of apoptosis in human MCF7 cells assessed as increase in cleaved caspase 9 protein expression at 1 to 4 uM measured after 48 hrs by western blot analysis. The class given is functional, cell-based. As to conditions: dose 1-4 µM. Put shortly:
as §1

Experiment [20] deals with MCF7. Put plainly: Induction of mitochondrial membrane potential loss in human MCF7 cells assessed as green fluorescence intensity at 2 uM measured after 48 hrs by JC1 staining-based flow cytometry analysis (reference value: 8.1 %). It counts as functional.
The test system of experiment [21] is MCF7. Nature of the experiment: Induction of DNA damage in human MCF7 cells assessed as increase in ATM protein expression at 1 to 4 uM measured after 48 hrs by western blot analysis. It counts as functional, cell-based. As to conditions: dose 1-4 µM. Put shortly:
as §2

The subject of experiment [22] is MCF7. Nature of the experiment: Induction of mitochondrial membrane potential loss in human MCF7 cells assessed as red fluorescence intensity at 4 uM measured after 48 hrs by JC1 staining-based flow cytometry analysis (reference value: 91.9%). It counts as functional.
Experiment [23] relates to MDA-MB-231. Put plainly: Induction of G2/M phase cell cycle arrest in human MDA-MB-231 cells assessed as downregulation of p-cdc2 protein expression at 9 uM measured after 48 hrs in presence of cdc25c inhibitor, NSC663284 by western blot analysis. The class given is functional, cell-based.
In experiment [24] the test system is MCF7. Nature of the experiment: Induction of apoptosis in human MCF7 cells assessed as early apoptotic cells at 1 uM measured after 48 hrs by Annexin V-FITC/propidium iodide staining based flow cytometric analysis (reference value: 3 %). The class given is functional.

Active and inactive are the calls of the source. No cut-off for these calls is given here.

Turning to `C[C@H]1O[C@@H](n2cnc3c(N)nc(F)nc32)[C@H](O)[C@H]1OCP(=O)([O-])[O-].[Na+].[Na+]`, the outcome in experiment [1], in experiment [3], in experiment [8], in experiment [10], in [13] and in experiment [16] was Active. Further, the outcome in experiment [19] and in [21] was Active. The outcome in experiment [2], in experiment [5], in experiment [12], in experiment [18] and in experiment [23] was inactive. The Activity is on record as 3.2% in experiment [4]; 16.26% in experiment [6]; 6.5% in experiment [7]; 33.66% in experiment [9]; 18.63% in experiment [11]; 32.34% in experiment [14]. Also, the Activity in experiment [15] is listed as 31.86%; in [20], 32.8%; in [22], 41.9%; in experiment [24], 15.5%. Besides, the IC50 in experiment [17] was determined as 2570 nM.

Source of the values: ChEMBL document CHEMBL4837218, “Synthesis and in vitro antitumour activity of 4(R)-methyl-3-O-phosphonomethyl-α-l-threose nucleosides” (Eur J Med Chem, 2021).
